Assay results from paper PMC4720131 (ACS Chemical Biology, 2015).

System: HIV-1 Gag-Pol/Gag (frameshifting)
Assay: Western blot of virion proteins, ratio p160 to p24+p55
Format: cell-based
Conditions: protease inhibitor control
Summary of the method: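 Virions came from HEK293T producer cells transfected with an NL4-3 proviral vector (nef replaced by GFP, env deleted) plus VSV-G plasmid at 1:0.5. Test compound added 4 h post-transfection, media harvested at 24 h and 0.45-μm filtered. Virion proteins run on SDS-PAGE and blotted with anti-p24 to detect p24, p55 and p160. p160/(p24+p55) ratio taken by scanning densitometry. Indinavir served as protease-inhibitor control.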

## CC(C)(C)NC(=O)[C@@H]1CN(Cc2cccnc2)CCN1C[C@@H](O)C[C@@H](Cc1ccccc1)C(=O)N[C@H]1c2ccccc2C[C@H]1O [Indinavir, indinavir]
  effect on p160 on virion blot (in words): No buildup of p160 was observed
